What was measured:
[1] = species on record: Rattus norvegicus; assay: Effect in the anti ovulatory assay (AOA) in rats expressed as no. of rats ovulating/No of rats treated at 250 mg; 4/4; type: functional
[2] = species on record: Rattus norvegicus; assay: Effect in the anti ovulatory assay (AOA) in rats expressed as no. of rats ovulating/No of rats treated at 0.5 mg; 3/3; type: functional
[3] = molecular target: T1, Gonadotropin-releasing hormone receptor (Rattus norvegicus) (UniProt P30969); assay: In vitro potency to inhibit GnRH-mediated LH secretion by cultured pituitary cells relative to [Ac-delta-Pro1,DFpa2,DTrp36]GnRH.; type: functional, cell-based; conditions: Pituitary gland cell
T1 sequence (whole entry): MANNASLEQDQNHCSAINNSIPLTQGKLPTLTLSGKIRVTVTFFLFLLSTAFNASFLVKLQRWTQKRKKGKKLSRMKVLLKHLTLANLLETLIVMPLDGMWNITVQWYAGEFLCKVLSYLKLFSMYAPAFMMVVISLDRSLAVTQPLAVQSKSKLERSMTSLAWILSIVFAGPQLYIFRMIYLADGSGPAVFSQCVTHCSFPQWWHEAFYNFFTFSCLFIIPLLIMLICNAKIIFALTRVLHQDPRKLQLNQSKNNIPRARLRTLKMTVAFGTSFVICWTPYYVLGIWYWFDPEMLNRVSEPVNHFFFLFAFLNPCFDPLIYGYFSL
Summary of the method: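 Dispersed rat pituitary cells in culture; antagonist inhibition of GnRH-stimulated LH secretion. Potency expressed relative to standard antagonist [Ac-Δ3Pro1,D4FPhe2,DTrp3,6]GnRH taken as 1.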

[4] = species on record: Rattus norvegicus; assay: Effect in the anti ovulatory assay (AOA) in rats expressed as no. of rats ovulating/No of rats treated at 1.0 mg; 3/7; type: functional
[5] = species on record: Rattus norvegicus; assay: Effect in the anti ovulatory assay (AOA) in rats expressed as no. of rats ovulating/No of rats treated at 0.5 mg; 3/4; type: functional
[6] = species on record: Rattus norvegicus; assay: Effect in the anti ovulatory assay (AOA) in rats expressed as no. of rats ovulating/No of rats treated at 1.0 mg; 5/8; type: functional
[7] = species on record: Rattus norvegicus; assay: Duration of action measured using castrated male rat assay to inhibit luteinizing hormone release.; fully active at 48 hr but not at 72 hr; type: functional
[8] = species on record: Rattus norvegicus; assay: Effect in the anti ovulatory assay (AOA) in rats expressed as no. of rats ovulating/No of rats treated at 1.0 mg; 2/8; type: functional
[9] = molecular target: T1, Gonadotropin-releasing hormone receptor (Rattus norvegicus); assay: Duration of action, measured using castrated male rat assay to inhibit luteinizing hormone release.; fully active at 24 hr but not at 48 hr; type: functional
[10] = species on record: Rattus norvegicus; assay: Effect in the anti ovulatory assay (AOA) in rats expressed as no. of rats ovulating/No of rats treated at 1.0 mg; 1/8; type: functional
[11] = species on record: Rattus norvegicus; assay: Effect in the anti ovulatory assay (AOA) in rats expressed as no. of rats ovulating/No of rats treated at 0.5 mg; 4/4; type: functional
[12] = species on record: Rattus norvegicus; assay: Effect in the anti ovulatory assay (AOA) in rats expressed as no. of rats ovulating/No of rats treated at 1.0 mg; 2/9; type: functional
[13] = species on record: Rattus norvegicus; assay: Effect in the anti ovulatory assay (AOA) in rats expressed as no. of rats ovulating/No of rats treated at 1.0 mg; 9/12; type: functional

CC(=O)N[C@H](Cc1ccc2ccccc2c1)C(=O)N[C@H](Cc1ccc(Cl)cc1)C(=O)N[C@H](Cc1cccnc1)C(=O)N[C@@H](CO)C(=O)N[C@@H](Cc1ccc(NC(=O)Nc2cccc(Cl)c2)cc1)C(=O)N[C@H](Cc1ccc(NC(=O)Nc2cccc(Cl)c2)cc1)C(=O)N[C@@H](CC(C)C)C(=O)N[C@@H](CCCCNC(C)C)C(=O)N1CCC[C@H]1C(=O)N[C@H](C)N
No. of rats ovulated [1]: 4

CC(=O)Nc1ccc(C[C@@H](NC(=O)[C@H](Cc2ccc(O)cc2)NC(=O)[C@H](CO)NC(=O)[C@@H](Cc2cccnc2)NC(=O)[C@@H](Cc2ccc(Cl)cc2)NC(=O)[C@@H](Cc2ccc3ccccc3c2)NC(C)=O)C(=O)N[C@@H](CC(C)C)C(=O)N[C@@H](CCCCNC(C)C)C(=O)N2CCC[C@H]2C(=O)N[C@H](C)N)cc1
No. of rats ovulated [2]: 3
Relative potency [3]: 2.8
No. of rats ovulated [4]: 3

CC(=O)N[C@H](Cc1ccc2ccccc2c1)C(=O)N[C@H](Cc1ccc(Cl)cc1)C(=O)N[C@H](Cc1cccnc1)C(=O)N[C@@H](CO)C(=O)N[C@@H](Cc1ccc(NC(=O)CNc2n[nH]c(N)n2)cc1)C(=O)N[C@H](Cc1ccc(NC(=O)CNc2n[nH]c(N)n2)cc1)C(=O)N[C@@H](CC(C)C)C(=O)N[C@@H](CCCCNC(C)C)C(=O)N1CCC[C@H]1C(=O)N[C@H](C)N
No. of rats ovulated [5]: 3
No. of rats ovulated [6]: 5
Relative potency [3]: 1.1
Duration of action [7]: 48 h

CC(=O)N[C@H](Cc1ccc2ccccc2c1)C(=O)N[C@H](Cc1ccc(Cl)cc1)C(=O)N[C@H](Cc1cccnc1)C(=O)N[C@@H](CO)C(=O)N[C@@H](Cc1ccc(NC(=O)[C@H](C)Nc2n[nH]c(N)n2)cc1)C(=O)N[C@H](Cc1ccc(NC(=O)[C@@H](C)Nc2n[nH]c(N)n2)cc1)C(=O)N[C@@H](CC(C)C)C(=O)N[C@@H](CCCCNC(C)C)C(=O)N1CCC[C@H]1C(=O)N[C@H](C)N
No. of rats ovulated [8]: 2
Relative potency [3]: 0.36
Duration of action [9]: 24 h

CC(=O)N[C@H](Cc1ccc2ccccc2c1)C(=O)N[C@H](Cc1ccc(Cl)cc1)C(=O)N[C@H](Cc1cccnc1)C(=O)N[C@@H](CO)C(=O)N[C@@H](Cc1ccc(NC(=O)[C@@H](C)Nc2n[nH]c(N)n2)cc1)C(=O)N[C@H](Cc1ccc(NC(=O)[C@H](C)Nc2n[nH]c(N)n2)cc1)C(=O)N[C@@H](CC(C)C)C(=O)N[C@@H](CCCCNC(C)C)C(=O)N1CCC[C@H]1C(=O)N[C@H](C)N
No. of rats ovulated [10]: 1
Relative potency [3]: 0.4
No. of rats ovulated [11]: 4

CC(=O)N[C@H](Cc1ccc2ccccc2c1)C(=O)N[C@H](Cc1ccc(Cl)cc1)C(=O)N[C@H](Cc1cccnc1)C(=O)N[C@@H](CO)C(=O)N(C)[C@@H](Cc1ccc(Nc2n[nH]c(N)n2)cc1)C(=O)N[C@H](Cc1ccc(Nc2n[nH]c(N)n2)cc1)C(=O)N[C@@H](CC(C)C)C(=O)N[C@@H](CCCCNC(C)C)C(=O)N1CCC[C@H]1C(=O)N[C@H](C)N
No. of rats ovulated [12]: 2
Relative potency [3]: 1.9
Duration of action [9]: 24 h

CC(=O)N[C@H](Cc1ccc2ccccc2n1)C(=O)N[C@H](Cc1ccc(Cl)cc1)C(=O)N[C@H](Cc1cccnc1)C(=O)N[C@@H](CO)C(=O)N[C@@H](Cc1ccc(Nc2n[nH]c(N)n2)cc1)C(=O)N[C@H](Cc1ccc(Nc2n[nH]c(N)n2)cc1)C(=O)N[C@@H](CC(C)C)C(=O)N[C@@H](CCCCNC(C)C)C(=O)N1CCC[C@H]1C(=O)N[C@H](C)N
No. of rats ovulated [13]: 9
